{"data": "Experimental data gathered from unrelated publications", "target": "5-hydroxytryptamine receptor 2B (HTR2B, Homo sapiens, UniProt P41595)"}
{"SMILES": "C#CCOCCOCCOc1ccc2c3c1C1CCCC1N3CCNC2 (racemic)", "read-out": "ligand displacement", "technique": "radioligand", "tested at": "10 µM", "endpoint": "inhibition", "value": "~70%"}
{"SMILES": "CCN(CC)c1ccc(C2Nc3ccc(C(=O)c4ccccc4)cc3NC3=C2C(=O)CC(C)(C)C3)cc1 (centres unmarked)", "read-out": "ligand displacement", "technique": "radioligand", "tested at": "10 µM", "endpoint": "inhibition", "value": "50%"}
{"SMILES": "Nc1ccc(-c2ccncc2)cc1NC(=O)N1CCCC1", "read-out": "ligand displacement", "technique": "radioligand", "tested at": "10 µM", "endpoint": "inhibition", "value": "14%"}
{"SMILES": "O=C(O)c1cc(-c2ccc(C3CCNCC3)cc2)c2ccc(-c3ccc(C(F)(F)F)cc3)cc2c1", "read-out": "ligand displacement", "tested at": "10 µM", "endpoint": "inhibition", "value": "7.95%"}
{"SMILES": "O=C(Nc1ccc(S(=O)(=O)N2CCC(Cl)CC2)cc1)c1ccc([N+](=O)[O-])o1", "read-out": "ligand displacement", "technique": "radioligand", "tested at": "10 µM", "endpoint": "inhibition", "value": "8%"}
{"SMILES": "CCCNc1nc2ccccc2n1Cc1ccc(Cl)cc1", "read-out": "ligand displacement", "tested at": "10 µM", "endpoint": "inhibition", "value": "96.3%"}
{"SMILES": "Ic1cccc2cnccc12", "read-out": "ligand displacement", "technique": "radioligand", "tested at": "10 µM", "endpoint": "inhibition", "value": "79%"}
{"SMILES": "O=C1N=C(N2CCCCN2)S/C1=C\\c1ccc(F)cc1O", "read-out": "ligand displacement", "technique": "radioligand", "tested at": "10 µM", "endpoint": "inhibition", "value": "< 10%"}
{"SMILES": "CCN(Cc1ccccc1C(F)(F)F)C(=O)C1CCN(S(=O)(=O)c2ccc3[nH]ncc3c2)CC1", "read-out": "ligand displacement", "technique": "radioligand", "tested at": "10 µM", "endpoint": "inhibition", "value": "32%"}
{"SMILES": "Cc1ncc(-c2cc(Cl)ccc2F)cc1-n1c(=O)n(CC(N)=O)c2ccccc21", "read-out": "ligand displacement", "tested at": "10 µM", "endpoint": "inhibition", "value": "72%"}
{"SMILES": "O=C(c1ccc(Cl)cc1)N(Cc1ccccc1)C1CCCCC1", "read-out": "ligand displacement", "technique": "radioligand", "tested at": "10 µM", "endpoint": "inhibition", "value": "19.9%"}
{"SMILES": "Clc1cccc(OC[C@@H]2CN(CCN3CCc4ccccc43)CCO2)c1", "read-out": "calcium signal", "action": "agonist", "technique": "fluorescence", "endpoint": "Emax", "value": "71.2%"}
{"SMILES": "N#Cc1cc(Cn2c(N3CCCC3)nc3ccccc32)ccc1F", "read-out": "ligand displacement", "tested at": "10 µM", "endpoint": "inhibition", "value": "30.4%"}
{"SMILES": "O=C(c1ccc(F)cc1)N(Cc1ccccc1)C1CCCCC1", "read-out": "cell-free assay", "technique": "radioligand", "tested at": "10 µM", "endpoint": "inhibition", "value": "20%"}
